This excerpt belongs to a sample that is enriched for hits.
NALP1 inh – NALP1 inflammasome inhibitors in reconstituted yeast, colorimetric, S. cerevisiae, triplicate retest. S. cerevisiae NALP1/ASC/caspase-1 growth, X-gal OD620, 72 h. inhibition, % at 10 µM. 280,000 tested, 0.61% active. AID 2071, 2009; in the data active means inhibition mostly above about 24%, no sharp cut-off; inactive means mostly below about 32%
PolyA inh – polyadenylation inhibitors in yeast reporter cells, primary screen, luminescence, S. cerevisiae; S. cerevisiae SKY197-pL101 polyadenylation reporter, beta-gal luminescence; efflux-impaired pdr1/pdr3 knockout yeast; score 100 = 6 SD above DMSO; activity score, % at 12 µM; 300,000 tested, 0.02% active;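 active means lowest replicate activity score at least 50, where 100 means six control SD above control mean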;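 further: yeast exposed to compound for 9 h at 30 °C; higher score means more reporter readthrough which indicates perturbed polyadenylation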
Calb FLC – C. albicans growth inhibition with fluconazole, primary screen, CaCi-2 strain, Alamar Blue fluorescence; C. albicans CaCi-2 + fluconazole, 48 h; 300,000 tested, 0.57% active; growth inhibition, % (no concentration beside the values);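 active means growth inhibition above about 58% in most replicates, limit read from the data, passing the limit was not always enough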;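 further: all wells also contain fluconazole at 8 µg/ml as a sub-toxic cotreatment; 0% = median of DMSO wells and 100% = median of geldanamycin control wells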
T cruzi inh – inhibitors of intracellular T. cruzi growth, primary screen, luminescence, NIH3T3 host cells; T. cruzi beta-gal in NIH3T3, 90 h; inhibition, % (no concentration beside the values); 300,000 tested, 1.4% active;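 active means mean inhibition across valid replicates above about 55%, limit read from the data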;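 further: signal also drops with host cell toxicity which is not excluded here; 0% = plate median of DMSO wells and 100% = zero luminescence signal; higher percent means less beta-gal luminescence so fewer parasites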
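System: mouse NIH/3T3 fibroblasts infected with β-gal-expressing T. cruzi Tulahuen C4 / Input: NIH/3T3 cells, 5,000 per well / Buffer or medium: Low-serum DMEM with 2% FBS / Probe or stimulus: 5000 reporter trypomastigotes per well / Schedule: ≥90 h infection period, 3 h prior cell attachment / Measured by: GalScreen luminescence, 60 min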
NALP3 yeast inh – NALP3 inflammasome inhibitors in reconstituted yeast, primary screen, luminescence, uHTS; Yeast reconstituted NLRP3/ASC/caspase-1, beta-gal luminescence, 24 h; 330,000 tested, 0.39% active; AID 2825, 2010; inhibition, % at 10 µM;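 active means inhibition of 50% or more; inactive means inhibition below 50%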;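 further: plate controls were induced DMSO wells for no effect and uninduced yeast grown without galactose for full effect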
Lmaj promast – Leishmania major promastigote growth inhibition, primary screen; AID 1063, 2008; inhibition, % at 10 µM; Leishmania major promastigotes, resazurin fluorescence viability; 200,000 tested, 9% active; in the data active means inhibition above about 50%;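 further: promastigotes grown with compound for 44 hours at 28 °C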
* hit, by the source's call; u = inconclusive; x = not tested or not shown.

SMILES | NALP1 inh | PolyA inh | Calb FLC | T cruzi inh | NALP3 yeast inh | Lmaj promast
NC(N)=N/N=C/c1ccc(Cl)c(Cl)c1 | x | 11 | 2 | 53 | 10 | x
O=C(O)CN1C(=O)/C(=C/C=C/c2ccccc2)SC1=S | -3 | 24 | 0 | 5 | 3 | -11
COc1cc2cc(CN(Cc3cccs3)C(=S)Nc3ccccc3)c(=O)[nH]c2cc1OC | 28 | 7 | 9 | 34 | 5 | 81*
CCOC(=O)N1CCN(C(=O)CSc2nnc3[nH]c(=O)c(C)c(C)n23)CC1 | x | 3 | 1 | -13 | 16 | x
Cc1ccc2oc(=O)c3cc(C(=O)N4CCN(C(=O)c5ccco5)CC4)sc3c2c1 | 11 | -26 | 4 | 10 | 7 | -5
CCCCCNC(=O)CCn1c(=O)oc2ccccc21 | 0 | -14 | -3 | -18 | -15 | 0
COc1ccc(C(=O)NC(=S)NNC(=O)c2ccc(NC(C)=O)cc2)cc1Br | -5 | -19 | 4 | -12 | 3 | 77*
COc1ccc(C(=S)N2CCCC2)cc1Br | -11 | -6 | 2 | -11 | 20 | x
N#CCCN/N=C(/Cc1nc2ccccc2[nH]1)c1cccc(Cl)c1 | -9 | -11 | 13 | 41 | 11 | 78*
COc1ccccc1C(=O)C1CCCN(Cc2ccc(Oc3ncccn3)cc2)C1 (stereo not given) | 4 | -8 | 0 | 73* | 17 | -2
O=C(CCCc1c[nH]c2ccccc12)NCc1ccccc1C(F)(F)F | 9 | -8 | 6 | -11 | 25 | x
N#Cc1cnn(-c2nc(SCc3ccccc3)nc3sc4c(c23)CCCC4)c1N | 18 | -21 | -4 | 60* | 12 | 36
CCOc1ccc(C(=O)/C=C/c2cc(OC)c(OC)c(OC)c2)cc1 | 9 | -6 | -3 | 1 | 5 | 27
Cc1cc(C(=O)c2cnc(/N=C/N(C)C)s2)c(F)cc1Cl | -1 | 7 | 19 | 8 | 24 | 10
CC(C(=O)N1CCc2ccccc21)N1CCN(S(=O)(=O)c2cccs2)CC1 (stereo not given) | x | x | x | x | 20 | x
O=C(COc1cc(Cl)c(Cl)cc1Cl)NC(=O)Nc1ccc2c(c1)OCCO2 | 15 | -14 | -4 | -32 | -20 | 63*
CS(=O)(=O)c1ccc(Cl)c(NC(=O)CCN2C(=O)NC3(CCCC3)C2=O)c1 | x | x | x | x | 3 | x
CCCCOc1ccc(CN2CCCCC2)cc1 | 35 | 5 | -16 | 59* | 29 | 93*
CCCCCOC(=O)c1c(N)n(CCOC)c2nc3ccccc3nc12 | 9 | -4 | u | 16 | 19 | 100*
O=C(CCN1CCOCC1)NNC(=O)Nc1cccc(C(F)(F)F)c1 | 1 | 6 | -3 | -3 | -4 | x
Cc1ccc(C)c(OCCn2c(=O)c3c(ncn3C3CCCC3)n(Cc3ccccc3)c2=O)c1 | 27 | x | x | 37 | 5 | 96*
CCCc1ccc(C(=O)NNc2ccc(F)cc2)cc1 | 10 | -14 | 77* | x | 22 | x
O=C1CC(N2CCN(S(=O)(=O)c3cccc(C(F)(F)F)c3)CC2)C(=O)N1Cc1ccccc1 (stereo not given) | 11 | 11 | 3 | -8 | -9 | 1
CCCn1cc(CN2CCCC(C(=O)c3cccc(OC(C)C)c3)C2)c(C)n1 (stereo not given) | 4 | 1 | -12 | u | 16 | 74*
O=S(=O)(Cc1cc(N2CCOCC2)nc(-c2ccccn2)n1)c1ccccc1 | 22* | -8 | 6 | 6 | -6 | -8
CCOCCCNCc1ccc(OCc2ccccc2Cl)cc1 | 52* | -68 | -8 | 33 | 32 | 100*
Cn1c(=O)[nH]c(=O)c2c1nc(N1CCNCC1)n2Cc1ccccc1 | 16 | 4 | 2 | 1 | 11 | x
COC(=O)c1ccccc1NC(=O)NC1CCCCC1 | -13 | -14 | 3 | 7 | 24 | x
Oc1ccccc1-c1nc(NC2CCCC2)c2ccccc2n1 | 24 | 10 | 21 | 27 | 1 | x

Source: PubChem
